# In the library only some 1.5% were active in any assay of this set; here they are far more common.
# APJ antagonist: antagonists of human apelin receptor APJ, primary screen, CHO-K1 cells, beta-arrestin complementation, luminescence; AID 2521, 2010; inhibition, % at 20 µM; actives 0.32% (n = 330,000);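 active means inhibition above about 40% at 20 µM, limit read from the data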;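 further: cells challenged with 10 nM apelin-13 agonist together with compound; plate controls were apelin-13 plus DMSO wells for no effect and DMSO wells lacking apelin-13 for full effect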
# EBI2 antag: EBI2 receptor antagonists, beta-arrestin recruitment, primary screen, cell-based, luminescence, 7a,25-OHC stimulation, uHTS. G-protein coupled receptor 183 (Homo sapiens), P32249. 7a,25-OHC stimulated. inhibition, % at 5 µM. actives 0.81% (n = 360,000); in the data active means inhibition above about 38%;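 further: enzyme fragment complementation signal reports receptor beta-arrestin coupling in cells; 0% = agonist plus DMSO wells and 100% = wells without agonist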
# CXCR6 block: CXCR6 receptor inhibitors, primary screen, cell-based, beta-arrestin, luminescence, CHO-K1 PathHunter, 1536-well; C-X-C chemokine receptor type 6 (Homo sapiens), O00574; inhibition, % at 20 µM; actives 0.36% (n = 360,000); AID 602244, 2012; in the data active means inhibition above about 34%, passing the limit was not always enough;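 further: antagonist mode with CXCL16 agonist at 10 nM final; 0% = 10 nM CXCL16 with DMSO and 100% = unstimulated wells without agonist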
# APJ agonist: agonists of human apelin receptor APJ, primary screen, CHO-K1 cells, PathHunter beta-arrestin, luminescence; 0% DMSO wells, 100% apelin; activation, % at 20 µM; actives 0.11% (n = 330,000);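 active means activation more than six SD over the plate average, tested at 20 µM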;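 further: 0% = DMSO alone and 100% = apelin-13 at 10 nM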
#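 Incubation: overnight seeding, 90 min compound at 25 °C, 1 h detection; test system: PathHunter CHO-K1 APJ (AGTRL-1) beta-arrestin reporter cells; amount: 1000 cells/well; doses: one dose, 20 µM compound, 1% DMSO; measured by: beta-gal luminescence; measure: agonist-driven arrestin binding to APJ; benchmarks: negative DMSO alone, positive Apelin-13 at 10 nM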
# CCR6 antag: CCR6 receptor antagonists, primary screen, cell-based, CHO-K1, luminescence, beta-arrestin, uHTS; actives 0.49% (n = 340,000); CHO-K1 CCR6 PathHunter beta-arrestin, CCL20-stimulated; inhibition, % at 20 µM; AID 493098, 2011;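 active means compounds whose inhibition of the agonist-driven luminescence signal at 20 µM reaches about 50%, limit read from the data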;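 further: cells stimulated with CCL20 at 14 nM final; plate controls were DMSO with CCL20 for no effect and DMSO without agonist for full effect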
# Target sequence (P51684 whole entry, looked up): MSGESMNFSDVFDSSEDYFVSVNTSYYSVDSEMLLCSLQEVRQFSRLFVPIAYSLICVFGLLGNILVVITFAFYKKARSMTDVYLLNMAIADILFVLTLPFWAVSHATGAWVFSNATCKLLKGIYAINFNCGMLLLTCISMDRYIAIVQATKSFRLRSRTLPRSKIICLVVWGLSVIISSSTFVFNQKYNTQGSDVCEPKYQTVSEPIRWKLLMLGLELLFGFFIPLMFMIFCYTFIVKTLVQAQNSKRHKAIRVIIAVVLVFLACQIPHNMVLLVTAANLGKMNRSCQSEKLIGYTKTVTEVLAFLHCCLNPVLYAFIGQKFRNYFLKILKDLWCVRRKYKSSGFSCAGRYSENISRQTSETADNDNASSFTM
# Active calls of the source: *; / = no result given.
SMILES,APJ antagonist,EBI2 antag,CXCR6 block,APJ agonist,CCR6 antag
COc1cc(C(=O)N(C(C)C)C2CCCCC2)cc(OC)c1OC,/,6.8,0.2,/,/
COCC(C)n1c(COc2ccccc2F)nnc1SCC(=O)Nc1oc(C)c2c(C)n[nH]c(=O)c12 (stereo unspecified),2.7,-13.6,-1.3,-2.1,-3.1
COC(=O)C1=C(C(=O)OC)SC(=C2C(=S)C(C)(C)N(C(=O)C3CC3)c3ccccc32)S1,38.5,27.9,34.4,-11.8,52.4*
NC(=O)COc1ccc2oc(=O)cc(-c3cc4ccccc4o3)c2c1,2.8,-4.7,10.6,2.6,7.8
O=C(Nc1ccc(OC(F)F)cc1)c1cc(S(=O)(=O)N2CCOCC2)ccc1N1CCCC1,/,0.4,7.7,/,1.4
COc1nc(-c2ccccc2)cc(-c2ccc(OC)c(OC)c2)n1,-16.7,-1.9,1.2,-0.1,-17.8
C=CCSc1nc2ccccc2n1C(=O)/C=C/c1ccc(OC)c(OC)c1,/,45.9*,19.8,/,22.3
COc1cc(/C=C2/C(=O)c3cccc([N+](=O)[O-])c3C2=O)c(Br)cc1O,/,22.6,86.4*,/,97.3*
c1ccc(Nc2nc(-c3ccccc3)ns2)cc1,-4.5,46.0*,-4.9,1.1,5.2
O=C(NC(=S)Nc1ccccc1Cl)c1cncc(Br)c1,17.5,-4.3,33.9,-3.9,51.8*
CN1CCC(N(C)C(=O)c2ccc(Cl)c(S(=O)(=O)N3CCc4ccccc43)c2)CC1,-1.3,3.5,-0.6,-3.4,5.3
OC[C@@H]1CN(Cc2ccc(F)cc2)C[C@H](n2cnc3c(NCc4ccc(F)cc4)ncnc32)O1,/,-5.7,6.0,/,/
Cc1nnc(NC(=O)C2CCCN2C(=O)Nc2ccccc2)s1 (stereo unspecified),-1.9,-8.7,-7.9,-0.3,4.9
O=C(Nc1ccccc1)N1CCC(c2ccccc2)C1 (stereo unspecified),28.4,28.9,3.1,-2.2,-3.0
CC(=O)N(C1=C(Cl)C(=O)c2ccccc2C1=O)C1CCCCC1,-9.7,7.9,39.8*,7.8,115.1*
CCn1c(-c2ccccc2Cl)nn(CC(=O)Nc2cc(Cl)ccc2Cl)c1=S,2.4,12.9,3.3,-3.2,7.7
Cc1[nH]c2ccccc2c1C1=CC(=O)C=CC1=O,/,-14.2,70.1*,/,/
O=[N+]([O-])c1ccc(N/N=C/c2ccc[nH]2)cc1,/,4.8,9.6,/,54.8*
COc1ccc(C2CCCN2C(=O)Nc2ccc(C)c(C)c2)cc1OC (stereo unspecified),24.5,51.2*,5.8,0.6,16.5
O=C(O)c1cc(O)c2c(c1)C(=O)c1cccc(O)c1C2=O,-1.5,5.2,48.4*,12.9,78.9*
COC(=O)CSc1nc(N)c2c3c(sc2n1)C(c1ccccc1)SC(c1ccccc1)C3 (stereo unspecified),-32.1,55.4*,6.3,5.3,6.8
Cn1c(=O)c(Nc2ccc(O)cc2)c2c3c(cccc31)C(=O)c1ccccc1-2,10.1,15.2,29.3,-3.4,53.9*
CC(C)(C)OC(=O)N[C@@H](Cc1ccccc1)C(=O)N[C@@H](CO)[C@H](O)[C@@H]1C[C@@H]1C(=O)NC1CCCCC1,10.2,-9.0,4.1,-2.8,-0.9
COC(=O)C1=C(C(=O)OC)SC(=C2C(=S)C(C)(C)N(C(=O)C(C)C)c3ccccc32)S1,28.6,30.7,31.8,-4.6,52.6*
CCN(CC)CCCNc1nc2ccccc2c2nc(-c3ccncc3)nn12,12.2,-3.2,-4.4,-2.8,-1.6
SMILES,APJ antagonist,EBI2 antag,CXCR6 block,APJ agonist,CCR6 antag
Oc1c(C(Nc2ccccn2)c2cccnc2)cc(Cl)c2cccnc12 (stereo unspecified),24.2,50.1*,1.5,-0.1,-9.7
Nc1nc(-c2ccccc2)c(N=Nc2ccccc2Cl)s1,39.8,28.8,57.1*,-8.6,62.5*
Nc1ncnc2c1ncn2C1OC(C(=O)NC2CC2)C(O)C1O (stereo unspecified),21.6,-3.0,-1.2,2.5,1.4
CC(C)c1ccc(/C=N/NC(=O)c2nnn(-c3nonc3N)c2CN(C)C2CCCCC2)cc1,2.1,10.8,1.7,-2.0,3.4
COc1ccc(-c2cc(=O)c3ccc(O)cc3o2)cc1OC,/,2.8,-1.8,/,/
CN(C)c1nc(=NCc2cccs2)ss1,/,23.4,92.1*,/,111.2*
CC(C)c1ccc(S(=O)(=O)/N=C2/C=C(Sc3ncn[nH]3)C(=O)c3ccccc32)cc1,/,11.1,9.4,/,6.8
O=C(NC(=S)Nc1ncc(Br)cc1Br)c1ccccc1,23.5,-9.5,10.4,-0.1,16.3
C/C(=N\Nc1ncc(Cl)cc1Cl)c1ccccn1,/,55.9*,49.6*,/,30.9
CN(C)c1ccc(C=c2c3ccccc3n3c2c2c([n+]3C)CCCC2)cc1,/,-11.4,45.1*,/,47.0
Cc1ccc(S(=O)(=O)N2CCN(CCc3ccccc3)CC2)c(C)c1,6.2,11.2,5.1,-0.8,-9.2
CN(C(=O)CSc1nc(-c2ccccc2)cn1N)C(c1ccccc1)c1ccccc1,-20.5,36.3*,14.0,-4.9,-4.9
CC(=O)NCCCc1nc2ccccc2n1Cc1c(F)cccc1Cl,-13.0,4.9,-5.2,-3.1,-8.0
COc1cc(/C=C2\SC(c3ccccc3)=NC2=O)cc(Cl)c1O,/,-4.8,37.1,/,73.8*
CCC(C(=O)Nc1ccc(C(=O)Nc2ccccc2C(=O)O)cc1)c1ccccc1 (stereo unspecified),2.6,-6.6,2.0,-4.1,0.6
O=C1CNC(=O)c2cc(Cl)ccc2N1,/,0.3,-9.7,/,/
Cn1c(N)c(C(=O)CSc2n[nH]c(N)n2)c(=O)n(C)c1=O,9.0,7.1,13.5,-5.2,1.5
O=C(c1ccc(Br)s1)N1CCCC1,10.3,-5.8,5.4,-4.1,-11.4
Cc1cc(N2CCCC2)ccc1NC(=O)COc1cccc(C(F)(F)F)c1,-21.9,-3.1,-13.0,8.3,0.4
Nc1c(C(=O)NC2CC2)sc2nc3c(c(-c4ccco4)c12)CC/C3=C/c1ccco1,/,-12.0,24.3,/,51.4*
COc1ccccc1N1C(=O)C=C(Sc2nc(C)cc(C)n2)C1=O,-10.9,2.6,11.3,-1.7,94.2*
O=C(NCCc1ccccc1Cl)c1cc(COc2ccc(F)cc2F)on1,-6.9,57.2*,-11.5,5.1,-2.8
